The text below walks through data of ChEMBL document CHEMBL4513216, “Probing the Open Global Health Chemical Diversity Library for Multistage-Active Starting Points for Next-Generation Antimalarials” (ACS Infect Dis, 2020).

This data set is described as follows: Toxicity liver stage against HepG2, at 10uM. It counts as cell-based. The settings on record: human, HepG2-A16-CD81EGFP cells; read-out: INHIBITION
Details: test concentration 10 uM, cell line HepG2-A16-CD81EGFP. In short, it runs like this: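 Uninfected HepG2-A16-CD81EGFP cells, 3 × 10^3 per well, 1536-well, plated on prespotted compound at 10 μM final, parasite-free screening media added to match infected plates; puromycin 10 μM positive, DMSO 0.5% negative; run in parallel with 48 h PbLuc assay at 37 °C, 5% CO2; viability by CellTiter-Glo luminescence, normalized to controls.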
For the molecule `Cc1cccc(NC(=O)C2CC(=O)n3cnnc3S2)c1` (stereo not given), the cytotoxicity at 10 µM came to 2.37%. To `c1ccc2c(Cc3nnc([C@H]4CCN(C5CCC5)C4)o3)c[nH]c2c1` belongs -0.0653%. In the case of `CS(=O)(=O)NC[C@H]1OC[C@@H](NC2CCC(F)(F)CC2)[C@@H]1O` it was 0.644%; in that of `CN1Cc2cc(F)ccc2N(CC(O)C(F)(F)F)CCC1=O` (stereo not given), 1.06%.

With `Cn1ccc2cc(C(=O)N3CC[C@@]4(O)CCCC[C@H]4C3)ccc21`, the cytotoxicity at 10 µM is -46.8%. In the case of `CC(=O)Nc1ccc(SCC(=O)NCC2CCCO2)nn1` (stereo not given) it was -16.7%. To `O=C(NCCC(O)c1ccco1)c1ccco1` (stereo not given) belongs 7.94%; to `Cc1cccc(CS(=O)(=O)NCc2nn(C)c3c2CCCC3)c1`, 2.37%. To `CC(=O)N1CCC2(CCCN(C(=O)CCN3CCCCC3)C2)C1` (stereo not given) belongs 0.906%; to `Cc1cccc(N2CC3(CCN(S(=O)(=O)c4cccs4)C3)CC2=O)c1` (stereo not given), -1.21%; to `Cc1nc(-c2cnn(C)c2)nc2c1CN(C(=O)c1cccnc1)CC2`, 2.68%.

Turning to `Cc1cccc(CN2C[C@@H]3CN(C(=O)c4conc4C)C[C@@H]3C2=O)c1`, the cytotoxicity at 10 µM stood at 2.66%. Consider `Cc1noc([C@@H]2C[C@H]3OCC[C@H]3N(S(=O)(=O)c3ccccc3)C2)n1`, for which the cytotoxicity at 10 µM was -126%.

Turning to `CCc1c(C(=O)O)nnn1-c1cc(C)cc(C)c1`, the cytotoxicity at 10 µM was -6.69%. In the case of `O=C(NCCN1CCOCC1)c1cc(-c2ccc3c(c2)CCO3)n[nH]1` it was -2.95%; in that of `O=C(c1cnn2c1OCCC2)N1CCN(C/C=C/c2ccccc2)CC1`, 9.28%; in that of `O=C(CC1CCCC1)NCCn1ccc(-c2ccccn2)n1`, 5.5%.

In the case of `O=C(c1cccs1)N1C[C@H]2CC[C@@]3(N=C(c4ccccc4)NC3=O)[C@H]2C1`, the cytotoxicity at 10 µM was -9.84%. Turning to `Cc1ccccc1CN1CCN(c2ncnc3c2NC(=O)CN3)CC1`, the cytotoxicity at 10 µM was 6.78%.

For `Cc1cccc(NC(=O)CN2C(=O)CC(C)(C)c3ccccc32)n1`, the cytotoxicity at 10 µM is 2.2%. On to `CCC(=O)N1CCCCC1c1nc(CN(C)C(C)=O)cc(N(C)C)n1` (stereo not given), for which the cytotoxicity at 10 µM was -3.17%. In the case of `Cc1nc(N)cc(C2CCN2CCC(N)=O)n1` (stereo not given) it was -1.21%; in that of `Cc1ccnn1CCC(=O)N1CCCC[C@]2(C)NC(=O)CCC[C@H]12`, -0.822%; in that of `COCC(=O)N1C[C@@H](c2cccc(OC)c2)[C@@]2(CCCCC(=O)N2)C1`, 1.62%. As for `Nc1ccc(CC2CCCN(Cc3c[nH]cn3)C2)nn1` (stereo not given), the cytotoxicity at 10 µM is -0.701%. In the case of `COCCC(=O)N1CCC(c2cncc(Oc3cccnc3)n2)CC1` it was -9.55%. To `CCC(=O)N1CCCC1c1csc(Nc2cnccn2)n1` (stereo not given) belongs -2.8%; to `O=C(C1CCCS1)N1CCOc2cccc(F)c21` (stereo not given), -6.54%. In the case of `CC(C)(NC(=O)c1scnc1Cl)c1ccccc1` it was -10.9%. On to `COc1ccc(C)cc1CN(CC(N)=O)C(C)C`, for which the cytotoxicity at 10 µM is -0.846%.

Turning to `CC(CNC(=O)c1cccnc1O)Cn1cccn1` (stereo not given), the cytotoxicity at 10 µM turned out to be 0.144%.

As for `CC(=O)c1sc(C(NC(=O)c2ccccc2)C2CC2)nc1C` (stereo not given), the cytotoxicity at 10 µM is -15.5%. In the case of `COC1CCN(CCNC(=O)NC(C)c2ccc(F)c(F)c2)CC1` (stereo not given), the cytotoxicity at 10 µM stood at 9.88%. With `CC(=O)N1CCN(CCNc2snc(Cl)c2C#N)CC1`, the cytotoxicity at 10 µM is 5.69%. Regarding `CN(Cc1cnn(C)c1)S(=O)(=O)N1CCCCCC1`, the cytotoxicity at 10 µM was -1.43%. To `CC(C)(O)CNC(=O)NCc1nccn1CCc1ccccc1` belongs 3.04%; to `CN(C(=O)NCc1nccn1CCc1ccccc1)C1CCC1`, 1.96%. In the case of `CC(C)C(C)NC(=O)Nc1ccc(CS(=O)(=O)C(C)C)cc1` (stereo not given) it was -1.28%; in that of `O=C(C1CCCC1)N1CCCC1c1nnc2n1CCCCC2` (stereo not given), -2.58%; in that of `CC(C)C(NC(=O)c1ccccc1F)C(=O)N1CCC2(CC1)OCCO2` (stereo not given), 7.04%. Regarding `O=c1c2cccnc2cnn1CC(O)c1ccc(F)c(F)c1` (stereo not given), the cytotoxicity at 10 µM is -7.44%.

Turning to `CN(CCCc1cc(-c2cccc(F)c2)n[nH]1)C(=O)CCn1cncn1`, the cytotoxicity at 10 µM was -132%. For the molecule `Cc1cc(CNC2(c3ccccc3F)CC2)no1`, the cytotoxicity at 10 µM stood at 5.71%. In the case of `CCC(=O)NCc1cc(Br)c(OC)c(OC)c1` it was -0.0582%; in that of `Cc1cc(=O)n2ncnc2n1CC(O)c1cc(F)ccc1F` (stereo not given), 1.7%; in that of `Cc1[nH]ccc1C(=O)Nc1cccc(CN2CCC(O)CC2)c1`, 0.149%.

Turning to `COc1ccc(C2CCCN2S(=O)(=O)N(C)CC(C)C)cc1` (stereo not given), the cytotoxicity at 10 µM is -6.72%.

Take `CN(C)C(=O)C1CCCN1CCCNC(=O)c1ccccc1F` (stereo not given): the cytotoxicity at 10 µM is -20.2%. For `CSCC(CCO)NC(=O)Nc1cccc(Br)c1` (stereo not given), the cytotoxicity at 10 µM was -7.69%. In the case of `CSCC(CCO)NC(=O)Nc1cc(Br)ccc1C` (stereo not given), the cytotoxicity at 10 µM is -11.1%.

For `O=C(c1ccoc1)N1CC[C@H]2C[C@@H](c3ccncn3)O[C@@H]2C1`, the cytotoxicity at 10 µM is -76.1%. In the case of `CS(=O)(=O)NCc1cc(-c2cc(F)cc(F)c2)nc(N2CCOCC2)n1` it was -9.24%; in that of `COc1ccc(Cn2c(CCc3c(C)n[nH]c3C)n[nH]c2=O)cc1`, -144%. `Cc1ccccc1OCC1CCCN(C(=O)Cc2c[nH]c(=O)[nH]c2=O)C1` (stereo not given): the cytotoxicity at 10 µM is -136%. As for `CCCc1ccc(CN2CCN(C(=O)N(C)C)[C@@H]3CS(=O)(=O)C[C@@H]32)o1`, the cytotoxicity at 10 µM amounted to 8.69%. In the case of `CCc1nc(CN(C)C(=O)CSC)no1` it was 2.25%. To `Cc1nnc(CCNC(=O)[C@H]2CNC[C@@H](C(=O)N3CCCC3)C2)s1` belongs -113%; to `Cc1nn2cc(CNc3nccc(CCC(F)(F)F)n3)nc2s1`, -8.27%; to `CCCc1ccc(CN2CCN(c3ncccn3)[C@@H]3CS(=O)(=O)C[C@@H]32)o1`, 1.66%. To `COc1c(C)cc(C(C(=O)O)N(C)Cc2ccn[nH]2)cc1C` (stereo not given) belongs 2.82%. For the molecule `CC(C)c1noc(CN(C)C(=O)C2COc3ccccc3C2)n1` (stereo not given), the cytotoxicity at 10 µM came to 2.77%. As to `COc1cccc(-c2n[nH]c3c2CN(C(=O)c2ccncc2)CC3)c1`, the cytotoxicity at 10 µM was -5.55%.

For the molecule `O=C(O)c1cc(-c2cn[nH]c2)cc(S(=O)(=O)N2CCSCC2)c1`, the cytotoxicity at 10 µM was -8.26%. Turning to `Cc1ccc(CN2CC[C@@]3(O)CCN(S(=O)(=O)N(C)C)C[C@H]3C2)cc1C`, the cytotoxicity at 10 µM is -1.42%. In the case of `COc1ccccc1CN(C)C(=O)c1cc(CN2CCC(O)CC2)on1` it was -26.7%.

Turning to `CN1CCCN(C[C@@H]2CN(C(=O)CCC3CCCC3)C[C@@H]2CO)CC1`, the cytotoxicity at 10 µM was -20.6%. To `Cn1cc(CN2CC[C@@H]3[C@@H](CCC(=O)N3CCc3c[nH]cn3)C2)cn1` belongs -9.73%; to `CCc1nc(C)cn1C(=O)Nc1ccc(C)cc1`, -1.64%. In the case of `Cn1c(=O)c2cc(C(=O)NCc3ccncc3)ccc2n(C)c1=O` it was -11.1%; in that of `CS(=O)(=O)c1ccc(C(=O)NCCNc2ncccn2)cc1`, -5.15%.

Consider `Cc1nc(C)n(CC2CN(CCOc3cccc(C#N)c3)CCO2)n1` (stereo not given), for which the cytotoxicity at 10 µM was -13.2%. To `CCCNC(=O)NC(=O)CNC(C)(C)c1ccc2c(c1)OCCO2` belongs -14.7%; to `CC(C)n1cc(CN2CCCN(C(=O)CC3CCCO3)CC2)cn1` (stereo not given), -12.4%; to `COc1ncccc1C(=O)N1CCCC(n2ccnc2)C1` (stereo not given), -5.1%.

Turning to `CN(Cc1ccncc1)C(=O)NCc1nnc2n1CCCCC2`, the cytotoxicity at 10 µM was -26%. In the case of `Cc1cnn(CC2CN(Cc3nc(-c4cccnc4)no3)CCO2)c1` (stereo not given) it was -20.5%; in that of `CC(C)Oc1ccc(CNC(=O)CC(F)(F)F)cc1F`, -1.08%. In the case of `NC(=O)NC(=O)CCN1CCCN(c2nccs2)CC1`, the cytotoxicity at 10 µM was found to be 11.1%. On to `Cc1cc(C)n(CC2CCCCN2CCCS(N)(=O)=O)n1` (stereo not given), for which the cytotoxicity at 10 µM is 6.28%. Take `O=C(Cc1ccccn1)N1CCN(C(=O)c2cccc3[nH]ncc23)CC1`: the cytotoxicity at 10 µM was -2.48%.

For the molecule `CC(C)OCCCNC(=O)c1ccc(-c2ccco2)[nH]c1=O`, the cytotoxicity at 10 µM was -4.45%. To `Cn1cnnc1C1CCCN(C(=O)NCCc2ccccc2F)C1` (stereo not given) belongs -1.88%. To `Cc1noc(C2CN(Cc3ccc4c(c3)CCO4)C2)n1` belongs -0.478%; to `c1cc(CN2CCCC3(COCCN(Cc4c[nH]nn4)C3)C2)cs1` (stereo not given), 8.59%; to `Cn1cccc1C(=O)NCc1cn2c(n1)CN(CC1CCOCC1)CC2`, 8.33%. Consider `CC(=O)N1CCC2(CC1)C(=O)N(CC1CCN(C)CC1)c1ccccc12`, for which the cytotoxicity at 10 µM was found to be 1.73%. To `CN(C)CCN1CCc2c(nnn2C)C1COCc1ccccc1` (stereo not given) belongs -90.3%.

`Cc1nc(CN2C(=O)C[C@@H]3[C@@H]2CCN3CC2CCOCC2)cs1`: the cytotoxicity at 10 µM was -135%. In the case of `Cc1ccc(NC2COC3(CCN(Cc4ccn(C)n4)CC3)C2)nn1` (stereo not given) it was -1.68%. Take `O=C(Nc1cnccn1)[C@H]1CC[C@@H]2[C@@H](CCN2Cc2ccccn2)O1`: the cytotoxicity at 10 µM is -139%. In the case of `CNC(=O)CN1CCc2c(CNc3nccs3)n[nH]c2C1` it was 3.25%; in that of `O=C(NCc1cccs1)[C@H]1CC[C@@H]2[C@@H](CCN2C2CCC2)O1`, -6.34%. In the case of `Cn1ccnc1CN1CCC2(CC1)CN(c1ccccc1)C(=O)CO2` it was -0.414%; in that of `CCN1CCC2(CC1)CC(NCc1cccc(C)n1)c1ccccc1O2` (stereo not given), -1.46%. In the case of `CN(C)C(c1ccccn1)C1CCC(CNC(=O)CC2CCCC2)CC1` (stereo not given) it was 9.43%.
